Screen size: about 360,000 compounds; about 5,400 (1.5%) were called active. What follows is part of a selection rich in actives, with near analogues and random picks from the rest. Unmarked numbers belong to inactive results.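 The calls were made as follows: active = inhibition above a per-plate cutoff, the mean inhibition of test compounds on that plate plus 3 SD (cut at about 49% in these data); inactive = the rest.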

From PubChem BioAssay AID624466 (The Scripps Research Institute Molecular Screening Center, 2012) come the findings set out here.

Trace amine-associated receptor 1 (Homo sapiens), sequence (Q96RJ0 whole entry, looked up): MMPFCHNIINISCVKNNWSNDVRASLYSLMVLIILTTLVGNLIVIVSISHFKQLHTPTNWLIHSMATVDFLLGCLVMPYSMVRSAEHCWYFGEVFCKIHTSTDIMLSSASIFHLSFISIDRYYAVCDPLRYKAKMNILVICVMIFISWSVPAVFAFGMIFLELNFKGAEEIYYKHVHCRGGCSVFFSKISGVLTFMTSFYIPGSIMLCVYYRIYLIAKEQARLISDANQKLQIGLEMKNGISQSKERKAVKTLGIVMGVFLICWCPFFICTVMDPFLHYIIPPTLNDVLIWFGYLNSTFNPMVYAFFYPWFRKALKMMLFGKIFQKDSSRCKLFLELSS

The experiment has as its target Trace amine-associated receptor 1 (Homo sapiens) (UniProt Q96RJ0). The experiment is described as follows: blockers of beta-PEA-driven TAAR1 calcium signal – Fluo-8 calcium fluorescence, CHO RD-HGA16 cells, primary screen (AID 624466).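 Also: 0% = DMSO plus EC80 beta-PEA response and 100% = DMSO alone without agonist.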 The note with it: CHO RD-HGA16 TAAR1, Fluo-8 calcium fluorescence, antagonist; at 3 µM; hits give high values. A digest of the protocol: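 System: CHO RD-HGA16 cells bearing hTAAR1. Reagent: EC80 β-phenethylamine stimulus. Schedule: seeding 17-24 h prior, 75-min 37 °C, 30-min RT dye loading. Signal: Fluo-8 intracellular calcium dye fluorescence, real-time kinetic reads. Read-out: % inhibition from peak post-agonist over basal fluorescence ratio. Benchmarks: vehicle wells and EC80 agonist wells. Replicates: n of 1.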
Consider `O=C(COC(=O)CCc1nc2ccccc2c(=O)[nH]1)Nc1ccc(N2CCOCC2)cc1`, for which the inhibition is 0.61%. As for `CC(=O)Nc1ccc(NC(=O)CCN2C(=O)C3CC=CCC3C2=O)cc1` (centres undefined), the figure is -7.1%; as for `O=C(O)Cn1cnc2c(NCc3ccccc3)ncnc21`, -23.5%; as for `C(#CCN1CCOCC1)CCCN1CCOCC1`, -21.3%.

Regarding `CCOC(=O)[C@]12CCC=C1N(Cc1cccc3ccccc13)C(=O)[C@H](CC(=O)NCc1cccc(C(F)(F)F)c1)C2`, the inhibition is -4.64%. As for `O=C(O)/C=C\C(=O)Nc1ccc(OCc2ccccc2)cc1`, the figure is 4.01%; as for `Cc1ccc(NC(=O)c2ccc(CSc3ncnc4nc[nH]c34)cc2)c(C)c1`, 56.7% (active).

On to `CCCOc1ccc(F)cc1-c1cc(C(=O)Nc2ccc(F)c(Cl)c2)[nH]n1`, for which the inhibition is 38.5%. The result for `C[N+](C)(C)CCNC(=O)c1c[nH]c2ccccc12` reads -17.1%; that for `Cc1nc2c(OCc3ccc(Cl)cc3Cl)cccn2c1N(C)CC1CC1`, 16.7%. On to `NC(=O)c1nsc(C(=O)N(CC(=O)NCc2ccc(F)cc2)Cc2ccco2)c1N`, for which the inhibition is 10.2%.

As to `COC(=O)C1=C(C)N(Cc2ccccc2C(F)(F)F)C(=NCc2ccc(C(F)(F)F)cc2)NC1c1ccc(F)cc1` (centres undefined), the inhibition was -31.9%. Regarding `COc1ccc(S(=O)(=O)N(CC(=O)NCc2ccco2)c2ccc(F)cc2)cc1`, the inhibition was 57.5% (active). As for `Cc1ccc(CNC(=O)CCS(=O)(=O)c2ccc3c(c2)CC(C)N3C(=O)C2CC2)o1` (centres undefined), the figure is -23.9%; as for `Nc1nonc1-n1nnc(C(=O)N/N=C/c2cc(Br)ccc2O)c1CSC1=NCCS1`, 18.1%. Regarding `CSCCC(NC(=O)COc1ccccc1)C(=O)Nc1ccc(C)cc1` (centres undefined), the inhibition is -10.3%. The result for `COc1ccc2[nH]c(C(=O)N/N=C/c3cc(OC)c(OC)c(OC)c3)cc2c1` reads 50.5% (active); that for `CC(C)CC1NC(=O)c2cc(Cl)ccc2-n2c1nc1ccccc1c2=O` (centres undefined), -6.66%; that for `COc1ccc(-c2nc3ccccc3n2CCC(C)C)cc1OC`, 19.6%. As for `CCCNS(=O)(=O)c1ccc(CCC(=O)N2CCCC2)cc1`, the figure is -0.2%; as for `CCOc1cc(/C=N/NC(=O)c2c(C)nc3ccc(Cl)cn23)ccc1O`, -3.33%; as for `CCCC[C@@H]1CN=C(N)N1CCc1cc(C(F)(F)F)cc(C(F)(F)F)c1`, 0.75%.

As to `C[C@@H]1ON(C)[C@H]2C[C@H]3c4cc(N5CCOCC5)ccc4CCN3C[C@@H]12`, the inhibition is -3.17%. As for `O=C1C(Sc2cccc(F)c2)=C[C@@]2(O)CC[C@@H](O)[C@]1(Sc1cccc(F)c1)[C@H]2O`, the figure is 1.99%; as for `CN(c1ccccc1)S(=O)(=O)c1ccc(NC(=O)COc2ccccc2)cc1`, 40.2%.

With `O=C(NN=Cc1ccc2c(c1)CCC2)c1ccccc1O`, the inhibition was 10.7%. As for `COc1ccc2nc3n(c(=O)c2c1)-c1ccc(Cl)cc1C(=O)NC3Cc1ccccc1` (centres undefined), the figure is 25.3%; as for `O=C(C[C@H]1CC[C@H]2[C@@H](COC[C@H](O)CN2C(=O)c2ccccn2)O1)N1CCN(c2ccccc2)CC1`, -9.63%. Consider `CC(=O)N(C)c1ccc(NC(=O)Nc2cccc3ccccc23)cc1`, for which the inhibition is -1.56%. As for `CC(C)(C)NC(=O)C(CCc1ccccc1)n1c(=O)c(-c2ccccc2)nc2ccccc21` (centres undefined), the figure is -53.9%; as for `Fc1ccc2[nH]c3c(N4CCSCC4)ncnc3c2c1`, 64.4% (active); as for `O=C(NCc1ccc(F)cc1F)[C@@H]1CCCN1C(=O)[C@@H]1CCCN1C(=O)c1cccc(Cl)c1`, -26.2%. For `COc1ccc2[nH]cc(CCN3C(=O)c4ccc(C(=O)O)cc4C3=O)c2c1`, the inhibition is -11.2%. The result for `C=CCN1C(=O)N(Cc2ccccc2)c2ccccc2S1(=O)=O` reads -0.33%; that for `CN(C(=O)COC(=O)CCCc1c[nH]c2ccccc12)c1c(N)n(Cc2ccccc2)c(=O)[nH]c1=O`, 2.09%.

For the compound `CN1C(=O)C2CC(O)C(SC3CC4C(=O)N(C)C(=O)C4CC3O)CC2C1=O` (centres undefined), the inhibition is 2.98%. As for `COC(=O)[C@]1(Cc2ccccc2)NC=C(C(=O)c2ccccc2)[C@@H]1c1cccc(OC)c1`, the figure is -1.81%; as for `O=C(COC(=O)C12CC3CC(CC(O)(C3)C1)C2)NC12CC3CC(CC(C3)C1)C2`, -12.3%; as for `CCCCNC(=O)C[C@@H]1C[C@@]2(C(=O)OCC)CCC=C2N(Cc2cccc3ccccc23)C1=O`, -3.28%. The result for `CC(=O)N1Cc2cc(C(=O)NCc3cccc(F)c3)nc(-c3cccc(C4=CCCC4)c3)c2[C@H]1CCO` reads -5.18%; that for `COc1ccc(CN(C)C(=O)Cc2c[nH]c3ccccc23)c(OC)c1OC`, 4.63%. `COc1ccc(C(=O)NC(=S)NNC(=O)CCc2ccccc2)cc1`: the inhibition is 66.2% (active). For the compound `Cc1ccc(-c2ccc(/C=N/NC(=O)CN3CCOCC3)o2)cc1[N+](=O)[O-]`, the inhibition was 3.41%.

On to `CCCCn1nnnc1C1(C)CCC(=O)N1Cc1ccc(OC)c(OC)c1` (centres undefined), for which the inhibition was -1.16%. As for `COC(=O)C[C@@H]1C=C[C@@H](NC(=O)c2ccc3c(c2)OCO3)[C@@H](CO)O1`, the figure is 8.18%; as for `CCOC(=O)N1CCN(C(=O)C[C@H]2C[C@@]3(C(=O)OC)C(=C[C@H](C4CCCC4)O[C@@H]3C)N(Cc3ccccc3)C2=O)CC1`, -6.31%.

With `CCOc1ccc(NC(=O)[C@H](C)NC(=O)C2CC(=O)N(c3ccc(OC)cc3)C2)cc1` (some centres undefined), the inhibition was -34.6%. Regarding `O=C(c1ccco1)N1CCN(C(=O)C2CCCN(S(=O)(=O)c3cccc4nsnc34)C2)CC1` (centres undefined), the inhibition was 8.68%. As to `Cc1ccc(C(=O)NCC(=O)OCc2nnc(-c3ccccc3)o2)cc1`, the inhibition is -15.8%. The result for `Cc1ccc(S(=O)(=O)N2[C@@H](Cc3ccccc3)CO[C@H]2CC(=O)OCc2ccccc2)cc1` reads 22.8%.

`COC(=O)[C@H]1Cc2cnoc2C[C@]1(C)C(=O)O`: the inhibition was -4.37%.

As to `CCOc1cc(NC(=S)NCc2ccco2)c(OCC)cc1NC(=O)c1ccco1`, the inhibition is 9.19%. The result for `CC(NC(=O)c1ccccc1SCC(=O)N1CCCC1)c1ccccc1` (centres undefined) reads -4.95%; that for `O=C(NCc1ccc2c(c1)OCO2)c1c(-c2ccsc2)sc2ccccc12`, 77.1% (active); that for `CC(C)n1ncc2c(C(=O)Nc3ccc(CC#N)cc3)cc(C3CC3)nc21`, 35.5%. As for `COc1cccc(/C=N/Nc2cc(C)nc(-c3ccccc3O)n2)c1O`, the inhibition was 64.5% (active). Regarding `Cc1ccc(SCC(=O)c2cc(C)c(OC(=S)N(C)C)c(C)c2)cc1`, the inhibition was 57% (active). On to `CCOC(=O)c1sc(=NC(=O)c2ccc(Br)cc2)n(C)c1C`, for which the inhibition was -21.9%. The result for `Cc1ccc2nc(COc3ccc(N(C)S(=O)(=O)c4ccccc4)cc3)cc(=O)n2c1` reads 36%.

In the case of `O=C(OCC(=O)N1CCOCC1)c1ccc2ccccc2c1`, the inhibition is -11.6%. The result for `Cc1ccccc1NC(=S)NC(=O)Cc1ccc(Cl)cc1` reads 91.6% (active); that for `CC(C)CC(=O)NC(=S)NCc1ccccc1`, -16.9%; that for `CC(C)CNc1cccc2c1S(=O)(=O)N[C@H](CC(C)C)CO2`, -8.78%. As for `CCCCOCC1CN(CCCC)S(=O)(=O)c2c(Oc3ccc(F)cc3)cccc2O1` (centres undefined), the inhibition was 30.2%.

As for `Cc1nn(-c2ccccc2)c(C)c1NC(=O)CCl`, the inhibition is -8.39%. The result for `Cc1ccc2c(c1)N(CC(=O)NCCc1ccc(Cl)cc1)C(=O)c1cccnc1O2` reads 64.2% (active); that for `CCOC(=O)C1=C(NC(=S)NC(=O)c2ccccc2)c2ccccc2CC1(C)C`, 59.3% (active); that for `COc1ccc(CCNCc2c(-c3ccccc3)n(C)c3ccccc23)cc1`, 25%.

For the compound `CCCCC(O)C1=C[N+](=O)CC=C1` (centres undefined), the inhibition was 0.52%. Take `CC1=NOC(=O)/C1=C\c1ccccc1`: the inhibition was -15%. As for `Cc1ccc2nc(-c3ccc(NC(=O)c4cccnc4)cc3)oc2c1`, the figure is 45.9%; as for `CCNC(=O)c1cc2c(c(-c3cccc(-c4cncnc4)c3)n1)[C@H](CCO)N(C(C)=O)C2`, -0.11%. As for `C[C@@H]1CN([C@@H](C)CO)S(=O)(=O)c2ccc(C#Cc3cccc(F)c3)cc2O[C@H]1CN(C)S(=O)(=O)c1cn(C)cn1`, the figure is 68.3% (active); as for `COC(=O)C[C@H]1C=C[C@@H](NS(=O)(=O)c2ccc(C)cc2)[C@@H](CO)O1`, -21.2%. As for `CCOc1ccc(NC(=O)CN(C)C(=O)c2c(C)noc2C)cc1OCC`, the figure is -17.5%; as for `CC(C)(C)C(=O)c1c(N)[nH]c(C(=O)c2ccccc2)c1-c1ccc(F)cc1`, 2.74%.

`OC(c1ccccc1)(c1ccccc1)C1CCN(CCCOc2ccccc2)CC1`: the inhibition was 19.2%. The result for `COC(=O)N1Cc2ccnnc2CC1c1ccccc1Br` (centres undefined) reads -6.91%; that for `NS(=O)(=O)c1ccc(NC(=O)COC(=O)c2c3c(nc4ccccc24)/C(=C\c2ccc4c(c2)OCO4)CCC3)cc1`, 6.15%; that for `CC(C)(C)c1ccc(SCCc2ccncc2)cc1`, 49.2% (active). The result for `CCOC(=O)CNC(=O)N(C)[C@H]1C[C@H]2c3[nH]c4c(-c5ccc6c(c5)OCO6)cccc4c3CCN2C(=O)[C@H]1[C@H](C)O` reads 12.4%; that for `COc1ccc(CNC(=O)C2(CC3CC(c4ccccc4)=NO3)CCN(C(=O)c3cccc(O)c3)CC2)cc1` (centres undefined), 33.5%. As for `Cc1cc(SCC(=O)c2ccccc2)nc(SCC(=O)c2ccccc2)n1`, the figure is 51.6% (active); as for `Cc1cccc(C)c1NC(=O)N1CC=C(n2c(=O)[nH]c3ccccc32)CC1`, 17.3%.

In general, inhibition refers to the relative decrease from the control value, in per cent.
